“And” between values parts separate entries of the source, which are not always exact repeats. Identical values can stand only once.
Legend:
Mus musculus [1] = assay: Toxicity in mice after 13-20 days at a dose of 40 mg/kg/day; value is 19/9; format: functional
Mus musculus [2] = assay: Toxicity in mice after 12-15 days at a dose of 10 mg/kg/day; value is 13/9; format: functional
Mus musculus [3] = species on record: Mus musculus; assay: Percentage increase in life span after 17-18 days; format: functional
How it was run: (§1)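 Male B6D2F1J mice (20–25 g), randomized after i.p. inoculation with 10^5 L1210 ascitic leukemia cells on day 0. Drug in water, pH 7.5–8.0, given i.p. on a q2d×5, qd×9 (from day 1) or b.i.d.×10 schedule; 5 mice per group. %ILS = [(T/C) − 1]100 from median survival days of treated versus control mice. Range is survival days.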

Mus musculus [4] = assay: Weight change on day 7 in L1210 Lymphoid Leukemia in mice at a dose of 10 mg/kg/day (qd x9); format: functional
How it was run: (§2)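 Male B6D2F₁J mice (20–25 g) bearing ip L1210 ascites (10⁵ cells, day 0) were used, 5 per group. Drug was given ip in water at pH 7.5–8.0 from day 1 on q2d×5, qd×9 or b.i.d.×10 schedules. Animals were weighed after 7 days and percent weight change recorded.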

Mus musculus [5] = species on record: Mus musculus; assay: Percentage increase in life span after 12-15 days; format: functional; how it was run: as §1
Mus musculus [6] = species on record: Mus musculus; assay: Percentage increase in life span after 15-17 days; format: functional
How it was run: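 Male B6D2F1J mice (20–25 g) were inoculated i.p. with 10⁵ L1210 ascitic leukemia cells on day 0 and randomized into groups of 5. Drug in water at pH 7.5–8.0 was given i.p. from day 1 on qd×9, q2d×5 or b.i.d.×10 schedules. Weight change was recorded at day 7. %ILS = [(T/C) − 1]100, using median survival days; ≥25% counts as significant.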

Mus musculus [7] = assay: Toxicity in mice after 15-17 days at a dose of 20 mg/kg/day; value is 16/9; format: functional
Mus musculus [8] = assay: Weight change on day 7 in L1210 Lymphoid Leukemia in mice at a dose of 20 mg/kg/day (qdx9); format: functional; how it was run: as §2
L1210 [9] = assay: Cytotoxicity against L1210 cells; format: functional; settings: Mus musculus, read-out: ID50 (the source's name)
Mus musculus [10] = assay: Weight change on day 7 in L1210 Lymphoid Leukemia in mice at a dose of 30 mg/kg/day (qdx9); format: functional; how it was run: as §2
Mus musculus [11] = species on record: Mus musculus; assay: Percentage increase in life span after 13-20 days; format: functional; how it was run: as §1
Mus musculus [12] = assay: Toxicity in mice after 17-18 days at a dose of 30 mg/kg/day; value is 17/9; format: functional
Mus musculus [13] = assay: Weight change on day 7 in L1210 Lymphoid Leukemia in mice at a dose of 40 mg/kg/day (qdx9); format: functional
How it was run: (§3)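 Male B6D2F1J mice (20–25 g) were inoculated i.p. with 10⁵ L1210 ascites cells on day 0 and randomized into groups of 5. Drug in water at pH 7.5–8.0 was given i.p. daily for 9 days (qd×9) from day 1. Animals were weighed after 7 days, and the % body-weight change was recorded under a standard NCI protocol.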

[14] = biological target: T1, Dihydrofolate reductase (Mus musculus) (UniProt P00375); assay: Binding affinity to Dihydrofolate reductase of L1210/R71 using spectrophotometric assay
T1 sequence (whole entry): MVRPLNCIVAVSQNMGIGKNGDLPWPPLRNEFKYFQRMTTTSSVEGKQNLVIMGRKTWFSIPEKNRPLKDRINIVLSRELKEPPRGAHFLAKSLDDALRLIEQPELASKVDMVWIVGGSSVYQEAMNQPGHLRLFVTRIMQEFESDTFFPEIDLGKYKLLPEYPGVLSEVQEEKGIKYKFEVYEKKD
How it was run: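 The enzyme was isolated from MTX-resistant L1210/R71 cultured cells and purified on MTX-agarose. The assay measured ΔA340 at 22 °C in 0.1 M Tris, pH 7.0, with 62 nM enzyme. Enzyme was preincubated 2 min with inhibitor and NADPH, and dihydrofolate was then added to start the reaction. ID₅₀ determined.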

Mus musculus [15] = species on record: Mus musculus; assay: Percentage increase in life span after 12-19 days; format: functional; how it was run: as §1
Mus musculus [16] = assay: Toxicity in mice after 11-22 days at a dose of 6 mg/kg/day; value is 21/9; format: functional
Mus musculus [17] = assay: Toxicity in mice after 15-17 days at a dose of 0.75 mg/kg/day; value is 17/8; format: functional
Mus musculus [18] = assay: Toxicity in mice after 14-18 days at a dose of 10 mg/kg/day; value is 17/9; format: functional
Mus musculus [19] = assay: Toxicity in mice after 14-18 days at a dose of 2 mg/kg/day; value is 16/9; format: functional
Mus musculus [20] = assay: Weight change on day 7 in L1210 Lymphoid Leukemia in mice at a dose of 0.75 mg/kg/day (b.i.d. x10); format: functional; how it was run: as §2
Mus musculus [21] = species on record: Mus musculus; assay: Percentage increase in life span after 17-22 days; format: functional; how it was run: as §1
Mus musculus [22] = assay: Weight change on day 7 in L1210 Lymphoid Leukemia in mice at a dose of 10 mg/kg/day (qd x5); format: functional
Mus musculus [23] = assay: Weight change on day 7 in L1210 Lymphoid Leukemia in mice at a dose of 4 mg/kg/day (qdX9); format: functional; how it was run: as §2
Mus musculus [24] = species on record: Mus musculus; assay: 1Percentage increase in life span after 12-15 days; format: functional; how it was run: as §1
L1210 [25] = assay: cytotoxicity against L1210 cells; format: functional; settings: Mus musculus, read-out: ID50 (the source's name)
Mus musculus [26] = assay: Weight change on day 7 in L1210 Lymphoid Leukemia in mice at a dose of 0.5 mg/kg/day (b.i.d. x10); format: functional; how it was run: as §2
Mus musculus [27] = assay: Toxicity in mice after 12-15 days at a dose of 0.25 mg/kg/day; value is 13/8; format: functional
Mus musculus [28] = assay: Toxicity in mice after 15-17 days at a dose of 0.5 mg/kg/day; value is 16/8; format: functional
Mus musculus [29] = species on record: Mus musculus; assay: Toxicity in mice after 17-22 days at a dose of; value is 20/9; format: functional
Mus musculus [30] = assay: Toxicity in mice after 12-19 days at a dose of 4 mg/kg/day; value is 17/9; format: functional
Mus musculus [31] = assay: Weight change on day 7 in L1210 Lymphoid Leukemia in mice at a dose of 0.25 mg/kg/day (b.i.d. x10); format: functional; how it was run: as §2
Mus musculus [32] = species on record: Mus musculus; assay: Percentage increase in life span after 14-18d ays; format: functional; how it was run: as §1
Mus musculus [33] = assay: Weight change on day 7 in L1210 Lymphoid Leukemia in mice at a dose of 6 mg/kg/day (qdX9); format: functional; how it was run: as §3
Mus musculus [34] = species on record: Mus musculus; assay: Percentage increase in life span after 11-22 days; format: functional; how it was run: as §1
Mus musculus [35] = assay: Weight change on day 7 in L1210 Lymphoid Leukemia in mice at a dose of 2 mg/kg/day (qdx9); format: functional; how it was run: as §2
Mus musculus [36] = assay: Weight change on day 7 in L1210 Lymphoid Leukemia in mice at a dose of 15 mg/kg/day (qd x5); format: functional; settings: in the assay text read “q2dx5” for “qdx5”; how it was run: as §2

SMILES: CN(Cc1cnc2nc(N)nc(N)c2n1)c1ccc(C(=O)NC(CCCCCC(=O)O)C(=O)O)cc1 (stereo unspecified)
- T/C (Mus musculus [1]): 19
- T/C (Mus musculus [2]): 13
- ILS (Mus musculus [3]): 89%
- Weight change (Mus musculus [4]): 11%
- ILS (Mus musculus [5]): 44%
- ILS (Mus musculus [6]): 78%
- T/C (Mus musculus [7]): 16
- Weight change (Mus musculus [8]): 7%
- IC50 (L1210 [9]): 6.3 nM
- Weight change (Mus musculus [10]): 9%
- ILS (Mus musculus [11]): 111%
- T/C (Mus musculus [12]): 17
- Weight change (Mus musculus [13]): 6%
- ID50 [14]: 35 nM

SMILES: CN(Cc1cnc2nc(N)nc(N)c2n1)c1ccc(C(=O)N[C@@H](CCC(=O)O)C(=O)O)cc1 [METHOTREXATE]
- ILS (Mus musculus [15]): 89%
- T/C (Mus musculus [16]): 21
- T/C (Mus musculus [17]): 17
- T/C (Mus musculus [18]): 17
- T/C (Mus musculus [19]): 16
- Weight change (Mus musculus [20]): 3%
- ILS (Mus musculus [21]): 122%
- Weight change (Mus musculus [22]): 11%
- Weight change (Mus musculus [23]): -2%
- ILS (Mus musculus [24]): 63%
- IC50 (L1210 [25]): 20 nM
- Weight change (Mus musculus [26]): 1%
- T/C (Mus musculus [27]): 13
- T/C (Mus musculus [28]): 16
- T/C (Mus musculus [29]): 20
- T/C (Mus musculus [30]): 17
- Weight change (Mus musculus [31]): 1%
- ILS (Mus musculus [32]): 89% and 78%
- Weight change (Mus musculus [33]): -2%
- ILS (Mus musculus [34]): 133%
- Weight change (Mus musculus [35]): 6%
- Weight change (Mus musculus [36]): 8%

— ChEMBL document CHEMBL1122411 (J Med Chem, 1983)
